The values that follow come from ChEMBL document CHEMBL3580574, “Design, Synthesis, and Biological Evaluation of Hexacyclic Tetracyclines as Potent, Broad Spectrum Antibacterial Agents” (J Med Chem, 2015).

In brackets after ≈: the same amount, converted by molar mass.

The test system of assay [1] is Staphylococcus aureus. Kind of assay: Antibacterial activity against Staphylococcus aureus 101 ATCC 29213 assessed as bacterial growth inhibition by susceptibility testing assay. It is filed as functional. Particulars: Staphylococcus aureus, 101 ATCC 29213; read-out: MIC. The essentials:
(§1)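 Broth microdilution MIC per CLSI in cation-adjusted Mueller Hinton broth, made fresh and held at 4 °C before testing. Medium supplemented with lysed horse blood where appropriate. Compound stocks prepared and serially diluted in sterile deionized water. Runs were accepted against QC ranges for comparator antibiotics and ATCC QC strains.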

Assay [2] relates to Staphylococcus aureus. Kind of assay: Antibacterial activity against methicillin-resistant, tet(M) tetracycline-resistant Staphylococcus aureus 161 assessed as bacterial growth inhibition by susceptibility testing assay. It is filed as functional. Particulars: Staphylococcus aureus, 161; read-out: MIC. The essentials:
(§2)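 Broth microdilution MIC per CLSI in 96-well plates; compound stocks prepared and serially diluted in sterile deionized water; cation-adjusted Mueller Hinton broth prepared fresh and held at 4 °C before testing, supplemented with lysed horse blood as appropriate; runs accepted when comparator antibiotics fell within QC ranges for appropriate ATCC quality control strains.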

The subject of assay [3] is Staphylococcus aureus. Kind of assay: Antibacterial activity against tet(K) tetracycline-resistant Staphylococcus aureus 158 assessed as bacterial growth inhibition by susceptibility testing assay. It is filed as functional. Particulars: Staphylococcus aureus, 158; read-out: MIC.
The next assay has as its system Enterococcus faecalis. Kind of assay: Antibacterial activity against tet(M) tetracycline-resistant Enterococcus faecalis 327 assessed as bacterial growth inhibition by susceptibility testing assay. Particulars: Enterococcus faecalis, 327; read-out: MIC. It is filed as functional. The essentials: as §2
Another assay deals with Enterococcus faecium. The experiment in a line: Antibacterial activity against tet(M) tetracycline-resistant Enterococcus faecium 404 assessed as bacterial growth inhibition by susceptibility testing assay. It is filed as functional. Particulars: Enterococcus faecium, 404; read-out: MIC.
The next assay relates to Streptococcus pneumoniae. The experiment in a line: Antibacterial activity against tet(M) tetracycline-resistant Streptococcus pneumoniae 160 assessed as bacterial growth inhibition by susceptibility testing assay. It is filed as functional. Particulars: Streptococcus pneumoniae, 160; read-out: MIC.
Assay [4] deals with Escherichia coli. The experiment in a line: Antibacterial activity against Escherichia coli 107 ATCC 25922 assessed as bacterial growth inhibition by susceptibility testing assay. In kind it is functional. Particulars: Escherichia coli, 107 ATCC 25922; read-out: MIC. The essentials:
as §1

The test system of assay [5] is Escherichia coli. Kind of assay: Antibacterial activity against tet(A) tetracycline-resistant Escherichia coli 155 assessed as bacterial growth inhibition by susceptibility testing assay. In kind it is functional. Particulars: Escherichia coli, 155; read-out: MIC. The procedure, abridged:
as §2

The test system of the next assay is Klebsiella pneumoniae. Kind of assay: Antibacterial activity against Klebsiella pneumoniae 457 harboring CTX-M-15 gene assessed as bacterial growth inhibition by susceptibility testing assay. It is filed as functional. Particulars: Klebsiella pneumoniae, 457; read-out: MIC. The essentials:
as §2

The next assay relates to Proteus mirabilis. The experiment in a line: Antibacterial activity against Proteus mirabilis 385 assessed as bacterial growth inhibition by susceptibility testing assay. Particulars: Proteus mirabilis, 385; read-out: MIC. In kind it is functional. The essentials:
as §1

Assay [6] concerns Pseudomonas aeruginosa. The experiment in a line: Antibacterial activity against Pseudomonas aeruginosa 555 BAA-47 assessed as bacterial growth inhibition by susceptibility testing assay. In kind it is functional. Particulars: Pseudomonas aeruginosa, 555 BAA-47; read-out: MIC. The procedure, abridged:
as §1

Another assay has as its system Enterobacter cloacae. The experiment in a line: Antibacterial activity against tet(A) tetracycline-resistant Enterobacter cloacae 603 assessed as bacterial growth inhibition by susceptibility testing assay. In kind it is functional. Particulars: Enterobacter cloacae, 603; read-out: MIC. The essentials:
as §2

A further assay has as its system Acinetobacter baumannii. The experiment in a line: Antibacterial activity against tet(B) tetracycline-resistant Acinetobacter baumannii 250 assessed as bacterial growth inhibition by susceptibility testing assay. In kind it is functional. Particulars: Acinetobacter baumannii, 250; read-out: MIC. The essentials:
as §2

Assay [7] relates to Stenotrophomonas maltophilia. The experiment in a line: Antibacterial activity against Stenotrophomonas maltophilia 256 assessed as bacterial growth inhibition by susceptibility testing assay. Particulars: Stenotrophomonas maltophilia, 256; read-out: MIC. In kind it is functional. The procedure, abridged:
(§3)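 Medium supplemented with lysed horse blood where appropriate. Compound stocks prepared and serially diluted in sterile deionized water. Runs were accepted against QC ranges for comparator antibiotics and ATCC QC strains.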

The test system of another assay is Burkholderia cenocepacia. Kind of assay: Antibacterial activity against Burkholderia cenocepacia 240 assessed as bacterial growth inhibition by susceptibility testing assay. In kind it is functional. Particulars: Burkholderia cenocepacia, 240; read-out: MIC. The procedure, abridged: as §3
The test system of assay [8] is Pseudomonas aeruginosa. The experiment in a line: Antibacterial activity against Pseudomonas aeruginosa 1145 assessed as bacterial growth inhibition by susceptibility testing assay. It is filed as functional. The procedure, abridged:
as §2

Assay [9] concerns Pseudomonas aeruginosa. Kind of assay: Antibacterial activity against Pseudomonas aeruginosa 1145 infected in immunocompetent BALB/c mouse lung infection model assessed as log reduction in colony forming units at 40 mg/kg, iv bid administered at 2 hrs and 12 hrs post-infection measured 24 hrs post-drug treatment. In kind it is functional. The procedure, abridged: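 Female BALB/c mice (18−20 g) received intranasal inoculum under light anesthesia. IV treatment at 2 and 12 h postinfection, six mice per group per dose. An untreated group was harvested at 2 h. Lungs were taken 24 h after treatment start, weighed, homogenized, diluted and plated on MacConkey medium overnight at 37 °C, 5% CO2. Read-out: CFU per gram lung.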

For assay [10], the system named is Pseudomonas aeruginosa. The experiment in a line: Antibacterial activity against Pseudomonas aeruginosa 694 infected in iv dosed immunocompetent CD-1 mouse thigh infection model assessed as reduction in colony forming units administered twice daily at 2 hrs and 12 hrs post-infection measured 24 hrs post-drug treatment. It is filed as functional, organism-based. The essentials:
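Thigh model: inoculum given intramuscularly into the right thigh on day 0. IV dosing with vehicle, test agent or comparator at 2 and 12 h postinfection. Untreated groups were harvested at 2 and 24 h. Thigh muscle was collected at 24 h postinfection, homogenized in PBS pH 7.4, diluted and plated on Brain Heart Infusion agar + 0.5% charcoal. Read-out: CFU per gram thigh.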

As to `CN(C)[C@@H]1C(O)=C(C(N)=O)C(=O)[C@@]2(O)C(O)=C3C(=O)c4c(O)c5c(c(OC(F)(F)F)c4C[C@H]3C[C@@H]12)C1NCCC1CN5` (mixture of isomers), the MIC (in general, the least concentration at which growth counts as inhibited) with Staphylococcus aureus [1] stood at 0.5 µg/mL; with Staphylococcus aureus [2], 2 µg/mL; with Staphylococcus aureus [3] it was 0.25 µg/mL; in the assay with Enterococcus faecalis it was 0.5 µg/mL; in the assay on Enterococcus faecium it was 0.25 µg/mL; with Streptococcus pneumoniae it was 0.25 µg/mL. For the same molecule, the MIC with Escherichia coli [4] is 0.5 µg/mL; with Escherichia coli [5], 2 µg/mL; in the assay on Klebsiella pneumoniae, 2 µg/mL; with Proteus mirabilis it was 4 µg/mL; in the assay with Pseudomonas aeruginosa [6] it was 32 µg/mL; with Enterobacter cloacae it was 8 µg/mL. In addition, the MIC is greater than 32 µg/mL in the assay on Acinetobacter baumannii, 16 µg/mL in assay [7] and greater than 32 µg/mL with Burkholderia cenocepacia.
`CN(C)CCN1CC[C@H]2CNc3c(O)c4c(c(F)c3[C@H]21)C[C@H]1C[C@H]2[C@H](N(C)C)C(O)=C(C(N)=O)C(=O)[C@@]2(O)C(O)=C1C4=O`: the minimal inhibitory concentration (MIC) in the assay with Staphylococcus aureus [1] came to 4 µg/mL (≈ 6.67 µM); in the assay on Staphylococcus aureus [2], 16 µg/mL (≈ 26.7 µM); in the assay on Staphylococcus aureus [3] it was 1 µg/mL (≈ 1.67 µM); with Enterococcus faecalis, 8 µg/mL (≈ 13.3 µM); with Enterococcus faecium, 4 µg/mL (≈ 6.67 µM); with Streptococcus pneumoniae, 1 µg/mL (≈ 1.67 µM). The MIC was 8 µg/mL (≈ 13.3 µM) with Escherichia coli [4]; greater than 32 µg/mL with Escherichia coli [5]; 32 µg/mL (≈ 53.4 µM) in the assay with Klebsiella pneumoniae; greater than 32 µg/mL in the assay on Proteus mirabilis; greater than 32 µg/mL in the assay with Pseudomonas aeruginosa [6]; greater than 32 µg/mL in the assay with Enterobacter cloacae. Also, the MIC (with Acinetobacter baumannii; in assay [7]; in the assay on Burkholderia cenocepacia) was greater than 32 µg/mL in each case.
In the case of `CN(C)c1cc(NC(=O)CNC(C)(C)C)c(O)c2c1C[C@H]1C[C@H]3[C@H](N(C)C)C(O)=C(C(N)=O)C(=O)[C@@]3(O)C(O)=C1C2=O` [TIGECYCLINE], the MIC in the assay on Staphylococcus aureus [1] came out at 0.0625 µg/mL (≈ 0.107 µM); in the assay on Staphylococcus aureus [2], 0.125 µg/mL (≈ 0.213 µM); with Staphylococcus aureus [3], 0.125 µg/mL (≈ 0.213 µM); in the assay with Enterococcus faecalis, 0.125 µg/mL (≈ 0.213 µM); with Enterococcus faecium, 0.0312 µg/mL (≈ 0.0533 µM); in the assay with Streptococcus pneumoniae, 0.0156 µg/mL (≈ 0.0266 µM). The MIC in the assay with Escherichia coli [4] was 0.125 µg/mL (≈ 0.213 µM); in the assay on Escherichia coli [5] it was 1 µg/mL (≈ 1.71 µM); with Klebsiella pneumoniae, 1 µg/mL (≈ 1.71 µM); in the assay on Proteus mirabilis, 4 µg/mL (≈ 6.83 µM); in the assay on Pseudomonas aeruginosa [6], 16 µg/mL (≈ 27.3 µM); with Enterobacter cloacae it was 4 µg/mL (≈ 6.83 µM). In addition, the minimum inhibitory concentration (MIC) in the assay with Acinetobacter baumannii came to 8 µg/mL (≈ 13.7 µM); in assay [7] it was 2 µg/mL (≈ 3.41 µM); with Burkholderia cenocepacia it was 16 µg/mL (≈ 27.3 µM).
Consider `NCC[C@H](O)C(=O)N[C@@H]1C[C@H](N)[C@@H](O[C@H]2O[C@H](CN)[C@@H](O)[C@H](O)[C@H]2O)[C@H](O)[C@H]1O[C@H]1O[C@H](CO)[C@@H](O)[C@H](N)[C@H]1O` [AMIKACIN], for which the MIC with Pseudomonas aeruginosa [8] came to 1 µg/mL (≈ 1.71 µM). Also, the log10CFU/g in the assay with Pseudomonas aeruginosa [9] is 2.
Consider `CN(C)[C@@H]1C(O)=C(C(N)=O)C(=O)[C@@]2(O)C(O)=C3C(=O)c4c(O)c5c(c(F)c4C[C@H]3C[C@@H]12)[C@@H]1[C@@H](CCN1C)CN5` (stereo in doubt; 10c), for which the inhibition entry with Pseudomonas aeruginosa [10] was “Dose-dependent effect”.
